High-throughput results deposited in PubChem BioAssay by several laboratories.
An excerpt weighted towards active compounds, which were near 4.7% of everything screened.
VIM-2 inhibitor – blocks Pseudomonas aeruginosa VIM-2 metallo-beta-lactamase; purified VIM-2, nitrocefin hydrolysis, epi-absorbance fluorescence; inhibition, % at 5.6 µM; hit rate 0.89% among 290,000;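 active = inhibition above the mean of all tested compounds plus 3 SD, cutoff set per screening run, cut at about 7.5% in these data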;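 note: red hydrolysis product quenches plate fluorescence so inhibitors raise well fluorescence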
IMP-1 inh – inhibitors of Pseudomonas aeruginosa IMP-1 metallo-beta-lactamase; purified IMP-1, nitrocefin hydrolysis, epi-absorbance fluorescence; inhibition, % at 5.6 µM; hit rate 0.45% among 290,000; AID 1556;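 active = inhibition above the mean plus 3 SD of all compounds in the same screening run, cut at about 4.5% in these data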
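Assay system: purified IMP-1; Quantity: IMP-1 0.2 nM before substrate addition; Medium: HEPES buffer pH 7.1 with ZnSO4 and Brij 35; Incubation: 15 min enzyme–compound preincubation, then 25 min nitrocefin reaction, 25 °C; Signal: fluorescence quenching readout, ex 480/em 530 nm; Controls: DMSO with and without IMP-1; Repeats: singlicate testing.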
aSyn UTR inh – MLPCN primary screen, SNCA 5' untranslated region | inhibition, % (tested at 7.5 µM) | alpha-synuclein 5'UTR reporter, inhibitor activity | AID 1813 | hit rate 0.82% among 300,000; in the data active = inhibition above about 60%;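 note: H4 neuroglioblastoma cells stably carrying SNCA 5'UTR luciferase fusion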
Jurkat NFkB inh – inhibitors of the PMA/ionomycin-induced NF-kB reporter in Jurkat cells; PMA/ionomycin-induced NF-kB luciferase reporter, luminescence; inhibition, % at 4 µM; AID 435003; hit rate 0.53% among 330,000; in the data active = inhibition above about 50%
697 NFkB inh – inhibitors of the PMA/ionomycin-induced NF-kB reporter in 697 B cells | 697 B-cell NF-kB luciferase reporter, 16 h | inhibition, % at 4 µM | hit rate 0.33% among 330,000; in the data active = inhibition above about 35%
Mdm2 MdmX PPI – inhibitors of human Mdm2/MdmX interaction | inhibition, % at 8 µM | O15151+Q00987 | hit rate 3% among 330,000 | SaOS-2 split-luciferase Mdm2/MdmX complementation, luminescence;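 active = inhibition of at least 50% at 8 µM in the primary screen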
Target sequence (O15151 whole entry, looked up): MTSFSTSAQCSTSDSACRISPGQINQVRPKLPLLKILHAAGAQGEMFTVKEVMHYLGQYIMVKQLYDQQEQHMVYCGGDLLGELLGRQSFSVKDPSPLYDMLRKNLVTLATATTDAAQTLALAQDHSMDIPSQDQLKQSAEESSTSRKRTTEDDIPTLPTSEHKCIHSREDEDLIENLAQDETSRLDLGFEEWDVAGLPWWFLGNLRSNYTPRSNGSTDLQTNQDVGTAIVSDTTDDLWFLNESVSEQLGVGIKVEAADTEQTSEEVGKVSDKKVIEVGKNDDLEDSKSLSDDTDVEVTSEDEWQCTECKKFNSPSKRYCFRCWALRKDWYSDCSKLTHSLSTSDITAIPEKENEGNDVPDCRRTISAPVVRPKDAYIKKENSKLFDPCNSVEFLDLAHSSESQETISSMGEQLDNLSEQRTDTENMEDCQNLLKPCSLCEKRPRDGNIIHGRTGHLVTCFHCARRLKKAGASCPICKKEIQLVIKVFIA
Target sequence (Q00987 whole entry, looked up): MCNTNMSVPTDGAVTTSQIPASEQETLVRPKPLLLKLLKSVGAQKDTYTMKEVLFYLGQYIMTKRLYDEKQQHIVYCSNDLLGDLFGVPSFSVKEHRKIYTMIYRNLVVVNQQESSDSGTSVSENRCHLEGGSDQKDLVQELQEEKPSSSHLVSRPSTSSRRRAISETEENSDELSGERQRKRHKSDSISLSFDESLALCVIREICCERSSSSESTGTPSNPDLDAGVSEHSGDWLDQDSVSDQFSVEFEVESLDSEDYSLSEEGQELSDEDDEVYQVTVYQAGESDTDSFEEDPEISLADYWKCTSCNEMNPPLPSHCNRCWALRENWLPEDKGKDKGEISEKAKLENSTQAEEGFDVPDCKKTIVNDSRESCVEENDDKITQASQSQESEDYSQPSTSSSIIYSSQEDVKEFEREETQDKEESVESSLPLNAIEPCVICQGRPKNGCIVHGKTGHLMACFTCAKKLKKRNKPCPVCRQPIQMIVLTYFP
Mdm2 MdmX conf – human Mdm2/MdmX binding inhibition, confirmed; shares compounds with Mdm2 MdmX PPI; luminescent assay; inhibition, % at 8 µM; hit rate 55% among 10,000; AID 489028; in the data active = inhibition above about 40%
FLuc counter – counter-screen for Mdm2/MdmX inhibitors: full-length luciferase; shares compounds with Mdm2 MdmX PPI; hit rate 77% among 6,200; inhibition, % at 8 µM; SaOS-2 full-length luciferase counterscreen, luminescence;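 active = mean inhibition at 8 µM reaching about 37%, which flags the compound as non-specific, limit read from the data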;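 note: p53-null SaOS-2 cells with luciferase driven by a doxycycline-inducible promoter; compound on cells about two nights before reading with doxycycline added after day one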
Hits are given with their value; 0 = inactive; - = not tested or not shown.

SMILES	VIM-2 inhibitor	IMP-1 inh	aSyn UTR inh	Jurkat NFkB inh	697 NFkB inh	Mdm2 MdmX PPI	Mdm2 MdmX conf	others
COc1ccc(OC)c(S(=O)(=O)Nc2cc(C)on2)c1	0	0	0	0	0	0	-
CC1(C)CC(C(N)=S)CCO1 (configuration not stated)	0	0	0	0	0	0	-
O=C1CC(N(CCc2ccccc2)C(=S)Nc2ccccc2)C(=O)N1c1ccc(Br)cc1 (configuration not stated)	0	0	0	0	0	68.0	0	FLuc counter=59.2
COc1ccc(-c2cc(COc3ccccc3)on2)cc1	0	0	0	0	0	0	-
COc1ccc(-n2ncc3c(N4CCN(c5cccc(C)c5C)CC4)ncnc32)cc1	0	0	0	0	0	77	0
COc1ccc(NC(=O)Nc2cccc3c2O[C@H](CN(C)Cc2ccc(-c4ccccc4)cc2)[C@@H](C)CN([C@H](C)CO)C3=O)cc1	-	-	-	0	0	90.7	63.0	FLuc counter=0
O=C(Nc1ccc2c(c1)OCCO2)c1cc(-c2ccccn2)nc2ccc(Br)cc12	0	0	0	0	0	74	41	FLuc counter=72
Cc1ccc(Cl)cc1NC(=O)c1cc(NC(=O)C2CCCCC2C(=O)O)ccc1N1CCOCC1 (configuration not stated)	0	0	0	0	0	0	-
CCOC(=O)Cn1c2c(c(=N)c3ccccc31)CCC2	0	0	0	0	0	0	-
COc1ccc(-c2nc(CS(=O)CC(=O)NCc3ccco3)c(C)o2)cc1 (configuration not stated)	0	0	0	0	0	0	-
COc1cc(CN2CCCC(CO)(Cc3cccc(Cl)c3)C2)cc2c1OCO2 (configuration not stated)	0	0	0	0	0	0	-
CCN(C#N)c1nc(N(C)C)nc(N(C)C)n1	0	0	0	0	0	0	-
Cc1cc2ccccc2c(=O)n1CC(=O)NCc1ccco1	0	0	0	0	0	0	-
Cc1ccc(C)c(NC(=S)NC(NC(=O)/C=C/c2ccccc2)C(Cl)(Cl)Cl)c1 (configuration not stated)	0	0	0	0	0	81	74	FLuc counter=0
COc1ccc(-n2nnc3c(=O)n(CC(=O)Nc4ccc5c(c4)OCCO5)cnc32)cc1OC	0	0	0	0	0	80	0
COc1ccc2nc(C)cc(NCc3ccc(F)cc3)c2c1	0	0	0	0	0	0	-
COCCN1CCN(c2cc(-c3ccccc3)nc3cc(-c4cccc(F)c4)nn23)CC1	0	0	0	0	0	51.0	0
Cc1ccc(CNC(=O)CNC(=S)N(Cc2ccccc2)Cc2ccccc2F)cc1	0	0	0	-	-	-	-
CCc1nc(OCCN(CC)CC)c2oc3ccccc3c2n1	0	0	0	0	0	0	-
COCCCn1c(=O)c2ccccc2n(CC(=O)Nc2ccc3c(c2)OCCO3)c1=O	0	0	0	0	0	0	-
COc1ccc(OC)c(NC(=O)c2cc(OC(C)=O)cc(C(=O)Nc3cc(OC)ccc3OC)c2)c1	0	0	0	0	0	56	0
O=C(CCN1C(=O)/C(=C/c2ccccc2)SC1=S)N[C@@H](CO)Cc1ccccc1	0	0	0	0	0	89.0	71.5	FLuc counter=49.8
CC(=O)NCc1ccc(S(=O)(=O)N2CCN(S(=O)(=O)c3ccc4ccccc4c3)CC2)cc1	-	-	-	0	0	62.5	0
Clc1ccc(-n2ncc3c(N4CCCCCC4)ncnc32)cc1	0	0	78	0	0	91	88	FLuc counter=98
Cc1ccc(C2Oc3ccccc3C3=C2C(c2cccs2)n2ncnc2N3)cc1 (configuration not stated)	0	0	0	0	0	58	70	FLuc counter=37
SMILES	VIM-2 inhibitor	IMP-1 inh	aSyn UTR inh	Jurkat NFkB inh	697 NFkB inh	Mdm2 MdmX PPI	Mdm2 MdmX conf	others
CCOC(=O)C1(N(CC)CC)Sc2cc(C)ccc2NC1=O (configuration not stated)	0	0	0	0	0	68.1	68.6	FLuc counter=52.2
CC(=O)OCCN1C(=O)c2ccc(-c3nc4ccccc4c(=O)o3)cc2C1=O	-	-	0	0	0	0	-
COc1ccc(-c2cc(C(=O)N3CCN(c4ccccc4O)CC3)c3ccccc3n2)cc1OC	0	0	0	0	0	65	0
O=C(NCCCO)c1c(O)c2cccc3c2n(c1=O)CCC3	11	0	0	0	0	81	56	FLuc counter=0
CCC(=O)Nc1c2c(nn1-c1ccc(F)cc1)CS(=O)(=O)C2	0	0	0	0	0	0	-
Nc1ncnc2c1ncn2[C@@H]1O[C@H](CNCc2ccc(OCC(=O)Nc3nccs3)cc2)[C@@H](O)[C@H]1O	-	-	-	0	0	0	-
COc1cc(C2C(C#N)=C(N)N(Nc3ccccc3)C3=C2C(=O)CC(C)(C)C3)ccc1OCc1cccc(F)c1 (configuration not stated)	0	0	0	0	0	61.5	0
c1ccc(CNc2ncnc3ccccc23)cc1	0	0	0	0	0	0	-
CCn1c(SCC(=O)NC(=O)c2ccccc2OC)nc2ccccc21	0	0	0	0	0	0	-
C[C@]12c3[nH]c4ccc(Cl)cc4c3CCN1C(=O)[C@@H](CC(=O)NCC13CC4CC(CC(C4)C1)C3)C[C@@H]2C(=O)N1CCOCC1	-	-	-	-	0	66.0	0
O=C(/C=C\c1cn(-c2ccccc2)nc1-c1ccccc1)Nc1nccs1	0	0	0	0	0	84	81	FLuc counter=0
Cc1nc(SCC(=O)Nc2c(C)n(C)n(-c3ccccc3)c2=O)[nH]c(=O)c1C	0	0	0	0	0	0	-
Cc1ccc(O)c(C(=O)/C=C/c2ccc3c(c2)OCCO3)c1	0	0	0	0	0	52	0
N/C(=N\OC(=O)c1ccc2c(c1)OCO2)c1ccc(Cl)cc1	0	0	0	0	0	81.6	0
COc1ccc(-c2cncnc2-c2ccc(OC)cc2O)cc1	0	0	0	0	0	62	62	FLuc counter=0
Fc1ccc(CSc2ccc3nnc(-c4cccs4)n3n2)cc1	0	0	0	0	0	0	-
COCCC(=O)N1CCC(Oc2ccc(C(=O)N3CCC[C@H]3CO)cc2)CC1	0	0	0	0	0	0	-
